The source made the active and inactive calls. The calls are words filed in the database; no cut-off is given here.
How the values were obtained:
HUVEC [1] = assay: Inhibition of Akt/mTOR signalling in VEGF-induced HUVEC assessed as reduction in mTOR phosphorylation at Ser2448 residue at 1 to 20 uM pre-incubated for 1.5 hrs followed by VEGF stimulation and measured after 30 mins by Western blot analysis; format: cell-based; conditions: Homo sapiens
Procedure, shortened: (§1)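 HUVECs were starved overnight, pretreated 1.5 h with 1, 5, 10 or 20 μM, then stimulated with VEGF (50 ng/mL) for 30 min. Lysates were equalized by Bradford assay, about 20 μg protein was resolved on gradient SDS-PAGE and immunoblotted with phospho-specific antibodies. Detection by HRP secondary antibodies and ECL.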

HT-29 [2] = assay: Inhibition of Akt/mTOR signalling in human HT-29 cells assessed as reduction in AKT phosphorylation at Ser473 residue incubated for 24 hrs by immunoblot analysis; format: cell-based
Procedure, shortened: (§2)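 HT29 cells were exposed to the indicated concentrations for 24 h. Cell lysates were then immunoblotted for the phosphorylated proteins.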

HT-29 [3] = assay: Induction of apoptosis in human HT-29 cells assessed as necrotic cells at 1 uM after 24 hrs by Annexin V-FITC/propidium iodide staining based flow cytometric analysis (reference value: 3.9%); format: cell-based; conditions: ht-29, 24 h
[4] = Induction of apoptosis in VEGF-stimulated HUVEC assessed as viable cells at 1 uM after 24 hrs by Annexin V-FITC/propidium iodide staining based flow cytometric analysis (reference value: 69.6%); format: cell-based; conditions: human, read-out: Activity
Procedure, shortened: (§3)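 HUVECs plated at 5×10^5 per well and treated 24 h with 1, 5, 10 or 20 μM. Detached and adherent cells were pooled, washed in ice-cold PBS and resuspended in fresh medium. 1×10^5 cells were stained with annexin-V-FITC in annexin-V buffer for 20 min in the dark, then PI (50 μg/mL) was added. Read-out by flow cytometry.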

HT-29 [5] = assay: Downregulation of MMP2 expression in human HT-29 cells after 24 hrs by immunoblot analysis; format: functional, cell-based
Aorta = assay: Inhibition of VEGF-induced capillary sprouting in Sprague-Dawley rat aortic ring at 20 uM treated for every 3 days for 7 days measured on day 7 by inverted microscopy relative to control; format: functional
Procedure, shortened: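 Aortas from anesthetized Sprague-Dawley rats cut into 1-mm rings and embedded in Matrigel for 1 h at 37°C. Rings starved 1 day, then cultured in opti-MEM with 2.5% FBS and 30 ng/mL VEGF plus compound. Treatment renewed every 3 days for 7 days. Sprouting imaged on day 7 by inverted microscopy.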

[6] = Induction of apoptosis in human HT-29 cells assessed as viable cells at 1 uM after 24 hrs by Annexin V-FITC/propidium iodide staining based flow cytometric analysis (reference value: 80.8%); format: cell-based; conditions: read-out: Activity
Chorioallantoic membrane = assay: Antiangiogenic activity in Leghorn chicken fertilized egg chorioallantoic membrane at 10 nM/egg measured after 48 hrs by CAM assay; format: functional, tissue-based; conditions: Gallus gallus
Procedure, shortened: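 Fertile Leghorn eggs incubated at 37.8°C, 40% humidity; window opened on day 7; compound, sunitinib or 0.9% NaCl mixed with DMSO applied on filter paper onto CAM; 48 h incubation, methanol fixation, photography; nascent vessels counted.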

Mus musculus = assay: Antiangiogenic activity in Matrigel plug angiogenic Balb/c mouse model assessed as impaired vascularization by measuring loss of red colour in VEGF-supplemented matrigel at 20 to 60 mg/kg, sc measured after 15 days; format: functional, organism-based
Procedure, shortened: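 Balb/c nude mice (6–8 weeks), three groups, injected subcutaneously with 400 μL Matrigel alone or with VEGF (250 ng/mL) and/or compound; after 15 days plugs removed, weighed and photographed.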

HUVEC [7] = assay: Inhibition of Akt/mTOR signalling in VEGF-induced HUVEC assessed as reduction in AKT phosphorylation at Ser473 residue at 1 to 20 uM pre-incubated for 1.5 hrs followed by VEGF stimulation and measured after 30 mins by Western blot analysis; format: cell-based; conditions: Homo sapiens; procedure, shortened: as §1
HUVEC [8] = assay: Antimigratory activity in HUVEC assessed as reduction in VEGF-induced cell migration at 2.5 uM measured after 12 hrs by wound healing assay relative to control; format: functional; conditions: Homo sapiens
Procedure, shortened: (§4)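 Confluent HUVECs starved 12 h in M200 with 2% FBS, scratched with pipette tip; fresh M200 with 25 ng/mL VEGF plus vehicle, 2.5 μM sunitinib or compound (1, 2.5 μM); wound imaged at 0, 6, 12 and 24 h by inverted microscopy.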

HepG2 = assay: Cytotoxicity against human HepG2 cells assessed as reduction in cell growth after 72 hrs by MTT assay; format: cell-based; conditions: HepG2, 72 h
HT-29 [9] = assay: Induction of apoptosis in human HT-29 cells assessed as early apoptotic cells at 1 uM after 24 hrs by Annexin V-FITC/propidium iodide staining based flow cytometric analysis (reference value: 1.9%); format: cell-based; conditions: ht-29, 24 h
HT-29 [10] = assay: Inhibition of Akt/mTOR signalling in human HT-29 cells assessed as reduction in mTOR phosphorylation at Ser2448 residue incubated for 24 hrs by immunoblot analysis; format: cell-based; procedure, shortened: as §2
HT-29 [11] = assay: Antitumor activity against human HT-29 cells xenografted in mouse assessed as reduction in mTOR phosphorylation in tumor at 20 to 60 mg/kg, po administered every other day for 3 weeks and measured at 20 days post treatment by immunohistochemical staining; format: functional, organism-based
HUVEC [12] = assay: Antimigratory activity in HUVEC assessed as reduction in VEGF-induced cell migration measured after 6 to 24 hrs by wound healing assay; format: functional, cell-based; conditions: Homo sapiens; procedure, shortened: as §4
HT-29 [13] = assay: Induction of apoptosis in human HT-29 cells assessed as early apoptotic cells at 20 uM after 24 hrs by Annexin V-FITC/propidium iodide staining based flow cytometric analysis (reference value: 1.9%); format: cell-based; conditions: ht-29, 24 h
[14] = target: Vascular endothelial growth factor receptor 2 (Homo sapiens) (UniProt P35968); assay: Inhibition of VEGFR2 in VEGF-stimulated HUVEC assessed as downregulation of Src phosphorylation at Tyr416 residue at 1 to 10 uM pre-incubated for 2 hrs followed by VEGF stimulation and measured after 15 mins by Western blot analysis; format: cell-based
Vascular endothelial growth factor receptor 2 (Homo sapiens), sequence (P35968 whole entry): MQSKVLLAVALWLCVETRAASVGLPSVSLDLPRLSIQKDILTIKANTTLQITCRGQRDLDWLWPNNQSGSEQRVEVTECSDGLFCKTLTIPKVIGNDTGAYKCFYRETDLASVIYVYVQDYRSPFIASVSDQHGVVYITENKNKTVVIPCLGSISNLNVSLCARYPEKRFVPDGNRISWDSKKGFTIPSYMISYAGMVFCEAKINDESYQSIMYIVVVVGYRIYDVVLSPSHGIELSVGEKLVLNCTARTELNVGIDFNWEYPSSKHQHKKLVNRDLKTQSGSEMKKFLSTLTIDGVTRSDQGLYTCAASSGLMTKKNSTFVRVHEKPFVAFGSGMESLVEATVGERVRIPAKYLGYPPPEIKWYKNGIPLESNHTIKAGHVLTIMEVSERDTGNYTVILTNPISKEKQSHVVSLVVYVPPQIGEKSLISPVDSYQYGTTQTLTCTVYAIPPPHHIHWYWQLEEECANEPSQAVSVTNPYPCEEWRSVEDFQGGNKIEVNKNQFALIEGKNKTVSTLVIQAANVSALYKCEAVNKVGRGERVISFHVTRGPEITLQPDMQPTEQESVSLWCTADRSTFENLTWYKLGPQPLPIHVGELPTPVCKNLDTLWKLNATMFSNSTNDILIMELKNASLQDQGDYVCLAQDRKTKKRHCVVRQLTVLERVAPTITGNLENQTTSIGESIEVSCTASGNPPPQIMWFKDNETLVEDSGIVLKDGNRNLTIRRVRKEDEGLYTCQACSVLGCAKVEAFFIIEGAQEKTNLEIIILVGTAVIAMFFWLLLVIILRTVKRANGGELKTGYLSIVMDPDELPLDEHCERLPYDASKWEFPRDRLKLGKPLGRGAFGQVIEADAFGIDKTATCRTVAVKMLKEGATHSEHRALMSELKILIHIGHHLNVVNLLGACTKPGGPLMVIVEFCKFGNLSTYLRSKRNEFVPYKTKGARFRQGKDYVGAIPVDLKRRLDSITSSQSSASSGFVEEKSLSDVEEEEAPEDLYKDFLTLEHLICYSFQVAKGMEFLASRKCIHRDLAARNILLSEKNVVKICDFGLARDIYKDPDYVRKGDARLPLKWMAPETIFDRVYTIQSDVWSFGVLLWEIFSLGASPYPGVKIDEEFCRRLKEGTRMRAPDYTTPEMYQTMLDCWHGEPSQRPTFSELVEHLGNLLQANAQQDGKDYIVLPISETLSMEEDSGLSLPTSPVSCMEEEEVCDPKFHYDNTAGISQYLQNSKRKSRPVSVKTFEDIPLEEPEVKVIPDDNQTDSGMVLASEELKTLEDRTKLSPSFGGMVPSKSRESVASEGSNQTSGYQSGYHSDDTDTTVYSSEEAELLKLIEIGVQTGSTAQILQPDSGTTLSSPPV

HUVEC [15] = assay: Antiangiogenic activity in HUVEC assessed as inhibition of VEGF-induced capillary like tube formation preincubated with VEGF for 20 mins followed by compound addition measured after 6 hrs by matrigel based tube formation assay; format: functional, cell-based; conditions: Homo sapiens
Procedure, shortened: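 Matrigel (100 μL) set 1 h at 37°C; 2×10⁴ HUVECs in M200 with 10% FBS added per well plus 10 ng/mL VEGF; compound added after 20 min; incubated 6 h at 37°C, then capillary-like structures photographed.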

HUVEC [16] = assay: Induction of apoptosis in VEGF-stimulated HUVEC assessed as late apoptotic cells at 20 uM after 24 hrs by Annexin V-FITC/propidium iodide staining based flow cytometric analysis (reference value: 11.3%); format: cell-based; conditions: human; procedure, shortened: as §3
HUVEC [17] = assay: Antiinvasive activity in HUVEC assessed as inhibition of VEGF-induced cell invasion at 5 uM after 6 hrs by crystal violet staining based transwell assay relative to control; format: functional; conditions: Homo sapiens
Procedure, shortened: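 Transwell: 1×10⁴ HUVECs in serum-free M200 in top chamber with vehicle or compound; bottom chamber M200 with 10% FBS; 6 h at 37°C; cells on membrane underside fixed in 4% paraformaldehyde, stained 0.1% crystal violet, imaged and counted.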

inhibition [14]: Active
Structure (SMILES): COc1ccc(NC(=O)c2cccc(/C=C3\CC(=O)N(c4ccc(C)cc4)C3=O)c2)cc1
inhibition (HUVEC [1]): Active | inhibition (HT-29 [2]): Dose-dependent effect | Activity (HT-29 [3]): 4.4% | viability at 24 h, 1 µM [4]: 72.6% | inhibition (HT-29 [5]): Dose-dependent effect | inhibition at 20 µM (Aorta): 95% | viability at 24 h, 1 µM [6]: 79.9% | Activity (Chorioallantoic membrane): Active | Activity (Mus musculus): Active | inhibition (HUVEC [7]): Active | inhibition at 2.5 µM (HUVEC [8]): 50% | IC50 (HepG2): > 100 µM | Activity (HT-29 [9]): 1.3% | inhibition (HT-29 [10]): Dose-dependent effect | inhibition (HT-29 [11]): Active | inhibition (HUVEC [12]): Dose-dependent effect | Activity (HT-29 [13]): 1.7% | inhibition (HUVEC [15]): Dose-dependent effect | Activity (HUVEC [16]): 10.1% | inhibition at 5 µM (HUVEC [17]): 40%
